For series [1], the system named is THP-1. As to the kind of experiment: Antiinflammatory activity in LPS-stimulated human THP1 cells assessed as inhibition of TNFalpha formation at 1 uM pretreated 30 mins before LPS challenge measured after 24 hrs by ELISA. The format is functional. On the set-up: scale not given: the % may be the effect or the level left. The method in brief:
(§1)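 PMA-differentiated human THP-1 cells in RPMI 1640 with 10% FBS, penicillin and streptomycin. Compound or vehicle (0.5% DMSO) was added for 30 min at 37 °C, then E. coli 0127:B8 LPS. Cells were incubated 24 h at 37 °C, 5% CO2. Supernatant TNF-α and IL-6 were measured by ELISA. Percent inhibition of release was calculated versus control.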

The subject of series [2] is Radical scavenging activity. As to the kind of experiment: Antioxidant activity assessed as DPPH free radical scavenging activity at 1 uM after 2 mins by spectrophotometry. It counts as functional. On the technique in general: Loss of DPPH colour is used to gauge radical scavenging.
In series [3] the test system is Radical scavenging activity. Nature of the series: Antioxidant activity assessed as DPPH free radical scavenging activity at 1 uM after 4 mins by spectrophotometry. It counts as functional.
Series [4] relates to Radical scavenging activity. Nature of the series: Antioxidant activity assessed as DPPH free radical scavenging activity at 1 uM after 6 mins by spectrophotometry. It counts as functional.
In series [5] the test system is Radical scavenging activity. Nature of the series: Antioxidant activity assessed as DPPH free radical scavenging activity at 1 uM after 8 mins by spectrophotometry. The format is functional.
Series [6] relates to Radical scavenging activity. Nature of the series: Antioxidant activity assessed as DPPH free radical scavenging activity at 1 uM after 10 mins by spectrophotometry. It counts as functional.
For series [7], the system named is THP-1. Nature of the series: Antiinflammatory activity in LPS-stimulated human THP1 cells assessed as inhibition of TNFalpha formation at 10 uM pretreated 30 mins before LPS challenge measured after 24 hrs by ELISA. The format is functional. On the set-up: scale not given: the % may be the effect or the level left. The method in brief:
as §1

Series [8] relates to THP-1. Nature of the series: Antiinflammatory activity in LPS-stimulated human THP1 cells assessed as inhibition of IL6 formation at 10 uM pretreated 30 mins before LPS challenge measured after 24 hrs by ELISA. Set-up: scale not given: the % may be the effect or the level left. It counts as functional. The method in brief:
as §1
(In general: In an ELISA, binding on a coated surface is turned into a signal by an enzyme label.)

Series [9] deals with THP-1. Nature of the series: Antiinflammatory activity in LPS-stimulated human THP1 cells assessed as inhibition of IL6 formation at 1 uM pretreated 30 mins before LPS challenge measured after 24 hrs by ELISA. It counts as functional. On the set-up: scale not given: the % may be the effect or the level left. A digest of the protocol:
as §1

Series [10] can be described thus: Cytotoxicity against LPS-stimulated human THP-1 cells at 10 uM after 24 hrs by CCK-8 assay. The settings on record: THP-1, 24 h. Background: Tetrazolium dyes change colour on reduction, which living cells bring about.
Series [11] concerns Radical scavenging activity. Nature of the series: Antioxidant activity assessed as DPPH free radical scavenging activity at 1 mM after 20 mins by spectrophotometry.

Active and inactive are the calls of the source. No cut-off for these calls is given here.

Regarding `C[C@@H]1C[C@H]2[C@@H]3CCC4=CC(=O)C=C[C@]4(C)[C@@]3(F)[C@@H](O)C[C@]2(C)[C@@]1(O)C(=O)CO` [DEXAMETHASONE], in the series with THP-1 [1], the Activity worked out at 73%.

As for `COc1cc(OC)c(C(=O)c2cccc(F)c2)c(O)c1CN1CCOCC1`, the outcome in series [2], in series [3], in [4], in [5], in [6] and in [11] was inactive. The Activity in the series with THP-1 [7] came to 21%; in the series with THP-1 [8] it was 86%; in the series on THP-1 [9], 35%; in [10], 42%.

Turning to `COc1cc(OC)c(C(=O)c2ccccc2Br)c(O)c1CN1CCN(C)CC1`, the Activity in series [2] was found to be 3.2%; in series [3], 3.95%; in [4], 4.5%; in series [5], 6.8%; in series [6], 7.59%; with THP-1 [7], 20%. The Activity with THP-1 [8] was found to be 81%; in the series on THP-1 [9], 9%; in series [10] it was 23%; in series [11], 13.5%.

As for `COc1cc(OC)c(C(=O)c2cccc(Cl)c2)c(O)c1CN1CCCC1`, the Activity in series [2] worked out at 0.5%; in [3], 1.6%; in [4], 1.82%; in [5], 2.1%; in series [6] it was 2.11%; in the series on THP-1 [7], 37%. In addition, the Activity with THP-1 [8] amounted to 81%; in the series with THP-1 [9], 41%; in series [10] it was 53%; in series [11], 5.13%.

For `COc1cc(OC)c(C(=O)c2ccccc2F)c(O)c1CN1CCOCC1`, the Activity in [2] came to 3.5%; in series [3] it was 4.2%; in series [4] it was 4.74%; in series [5], 6.8%; in series [6], 8.21%; with THP-1 [7], 27%. The Activity in the series with THP-1 [8] stood at 89%; in the series on THP-1 [9], 19%; in series [10], 39%; in series [11], 19.7%.

For the compound `COc1cc(OC)c(C(=O)c2cccc(F)c2)c(O)c1CN1CCCC1`, the Activity in series [2] was found to be 0.92%; in series [3], 4.51%; in series [4], 2.11%; in series [5] it was 3.78%; in series [6] it was 4.78%; in the series on THP-1 [7], 1%. Also, the Activity in the series on THP-1 [8] was 93%; in the series on THP-1 [9], 34%; in series [10] it was 34%; in [11] it was 7.29%.

For the origin of these results see ChEMBL document CHEMBL1156322, “Synthesis and biological evaluation of nitrogen-containing benzophenone analogues as TNF-alpha and IL-6 inhibitors with antioxidant activity” (Bioorg Med Chem Lett, 2010).
